This is a sample that favours compounds with a hit; in the whole collection about 2.1% have one here.
XiGFP reactiv = activators of inactive X chromosome reactivation, primary screen, imaging, XiGFP fibroblasts, GFP high-content imaging, set 2 | XiGFP mouse fibroblasts, % GFP-positive cells imaging, 3 d; cells co-treated with 5-aza-dC sensitizer; scaled so ellipticine positive control = 100% | activation, % at 7.58 µM | 360,000 tested, 0.055% active;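 active means mean normalized replicate activation at least 10% and every replicate at or above 10%; inconclusive means only one of the two criteria met; inactive means mean below 10% and not all replicates reach 10%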
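System: SV40-immortalized XiGFP fibroblast cells, line 68-5-11 / Incubation: 3-day compound exposure, then 15 min fixation at room temperature / Compound: single concentration per compound, delivered by pin transfer / Buffer or medium: DMEM plus 5-aza-dC sensitizer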
Statin myotox sup = suppressors of statin myotoxicity in C2C12 myotubes, primary screen, cell-based, single point, plate reader. C2C12 myotubes + simvastatin, ATP luminescence, 48 h; scaled: DMSO 0, geranylgeraniol control 100. rescue of ATP level, % at 7.49 µM. 330,000 tested, 0.78% active. AID 602340, 2012;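 active means mean ATP rescue above about 67%, or every replicate alone reaching that limit, limit read from the data, passing the limit was not always enough; inconclusive means no clear call, values can overlap the other calls; inactive means mean under the limit and some replicate under it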;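 further: myotubes were challenged with 10 µM simvastatin during compound exposure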
DENV2 CPE = inhibitors of DENV2 cytopathic effect, primary screen, cell-based, plate reader, single concentration | CPE inhibition, % at 9.99 µM | DENV2-infected cells, cytopathic effect rescue | 350,000 tested, 1.7% active; in the data active means CPE inhibition above about 20%, passing the limit was not always enough; inconclusive means no clear call, values can overlap the other calls; tested in BHK-21 cells
Cneo AK release = Cryptococcus neoformans cell lysis inducers, primary screen, AK release luminescence, single concentration. C. neoformans lysis, adenylate kinase release luminescence, 4 h; normalised: neutral wells 0, clomiphene wells 100. lysis activity, % at 15 µM. 360,000 tested, 0.2% active;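 active means mean lysis activity across replicates of at least 80%, whatever share of replicates individually reach that level; inactive means mean lysis activity below 80%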
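Material: C. neoformans cells | Amount: Yeast cell density of 5 × 10^6 cells/mL | Medium: Fresh YPD growth medium | Dosing: Single dose | Times: Static 4 h at 37 °C with compound, 1 h detection | Detection: AK luminescence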
Each line names hits and unclear results; the compound was inactive in the other large screens.

COCC(=O)N1CC(=O)N2[C@H](C1)[C@@H](c1ccc(-c3ccccc3C)cc1)[C@@H]2CO	none (no result: Statin myotox sup, Cneo AK release)
Cc1noc(C)c1S(=O)(=O)Nc1ccc2c(c1)C(=O)N([C@H](C)CO)C[C@H](C)[C@@H](CN(C)S(=O)(=O)c1ccc(Cl)cc1)OCCCC[C@H](C)O2	none
O=C(C[C@H]1CC[C@H]2[C@@H](COC[C@H](O)CN2C(=O)Nc2ccc(F)cc2)O1)NC1Cc2ccccc2C1	DENV2 CPE 43
C[C@@H]1CN([C@@H](C)CO)C(=O)Cc2cc(NC(=O)Cc3ccccc3)ccc2O[C@H]1CN(C)C(=O)Nc1cccc2ccccc12	DENV2 CPE 43
C[C@H](CO)N1C[C@H](C)[C@H](CN(C)CC2CCCCC2)OCCCC[C@H](C)Oc2ccc(NC(=O)C3CCCCC3)cc2C1=O	DENV2 CPE 23 (no result: Statin myotox sup)
CO[C@H]1CN(C)C(=O)c2cc(NC(=O)C3CC3)ccc2OC[C@@H](C)N(C(=O)C2CCCCC2)C[C@H]1C	none
CCC(=O)N(C)C[C@H]1Oc2cc(C#CC(C)(C)O)ccc2S(=O)(=O)N([C@H](C)CO)C[C@H]1C	none
CC(C)NC(=O)N(C)C[C@@H]1Oc2ccc(NC(=O)Cc3ccccc3)cc2C(=O)N([C@H](C)CO)C[C@H]1C	DENV2 CPE 78
C[C@H](CO)N1C[C@H](C)[C@H](CN(C)Cc2ccncc2)Oc2ccc(NS(=O)(=O)c3ccccc3)cc2CC1=O	none
Cc1ccccc1S(=O)(=O)N1CC[C@@H]2[C@H]1c1cc(-c3ccccc3F)ccc1N[C@@H]2CO	none
COc1ccc(NC(=O)N(C)C[C@H]2OCCCC[C@H](C)Oc3ccc(NS(=O)(=O)c4cn(C)cn4)cc3C(=O)N([C@@H](C)CO)C[C@H]2C)cc1	DENV2 CPE inconclusive (no result: Statin myotox sup)
C=CCOc1ccc(CNCCO)cc1OCC	none
COc1ccc(C)cc1C(=O)C1CC(C(=O)O)C(C)(C)C1C (stereo not given)	Statin myotox sup 104 (no result: XiGFP reactiv, DENV2 CPE, Cneo AK release)
C[C@@H]1CCCCO[C@H](CN(C)C(=O)CCCN(C)C)[C@@H](C)CN([C@H](C)CO)C(=O)c2cc(NC(=O)CCCN(C)C)ccc2O1	DENV2 CPE 20 (no result: Statin myotox sup, Cneo AK release)
CC1(c2nnnn2Cc2ccccc2)CCC(=O)N1CCOc1ccccc1 (stereo not given)	DENV2 CPE 92 (no result: Statin myotox sup, Cneo AK release)
O=C(C[C@@H]1C[C@@H]2c3cc(NC(=O)Nc4ccccc4F)ccc3O[C@@H]2[C@H](CO)O1)NCc1ccccn1	none
COc1ccc(-c2csc(C(NC(C)=O)c3cccc(OC)c3)n2)cc1 (stereo not given)	none
CCc1c(C2(O)CCCCC2)[nH]c2c(C(=O)OC)cc(Cl)cc12	DENV2 CPE 30
O=C(O)c1cccc(-c2csc(C(O)c3cccc(Cl)c3)n2)c1 (stereo not given)	DENV2 CPE 46
Cc1nc(C(F)(F)F)ccc1C(=O)N1CCC1(C)C(=O)NS(=O)(=O)c1ccc(Cl)cc1 (stereo not given)	none
Cc1cccc(Oc2nccc(C(F)(F)F)c2C(=O)Nc2ccc(F)cc2F)c1	DENV2 CPE 32 (no result: Cneo AK release)
COc1ccccc1N(CC(=O)N1CCCCCC1)S(=O)(=O)c1ccc(C)cc1	Statin myotox sup 91.3
Cc1c(C(=O)Nc2cccc(F)c2)cnn1-c1ccccc1	DENV2 CPE 49.7
C[C@H]1CN([C@@H](C)CO)C(=O)Cc2cc(NS(=O)(=O)c3ccc(Cl)cc3)ccc2O[C@@H]1CN(C)CC1CCCCC1	Statin myotox sup 112 (no result: DENV2 CPE, Cneo AK release)
C[C@H](CO)N1C[C@H](C)[C@H](CN(C)Cc2ccccc2)Oc2ccc(NC(=O)Cc3cn(C)c4ccccc34)cc2CC1=O	none
C/C=C/c1ccc([C@@H]2[C@H](CO)N(Cc3cncnc3)C23CN(C(=O)CC2CC2)C3)cc1	none (no result: Statin myotox sup, Cneo AK release)
O=C(Nc1cccc(Cl)c1)c1csc([C@@H]2C[C@H](O)[C@@H](CO)O2)n1	DENV2 CPE 36
Cc1ccccc1N1Cc2ccccc2C1=O	DENV2 CPE 37
C[C@@H]1CN([C@H](C)CO)C(=O)Cc2cc(NC(=O)NC3CCCCC3)ccc2O[C@H]1CN(C)C(=O)Nc1ccc2c(c1)OCO2	none
C[C@]12C(=O)N(c3ccccc3)C(=O)N1[C@@H]1c3ccccc3OC[C@@H]1[C@H]2c1ccccc1	DENV2 CPE 97.0
COC(=O)[C@@H]1C[C@@H](C(=O)O)[C@H](C)C1(C)C	none
S=C(Nc1ccc(Cl)cc1Cl)Nc1ccccc1Oc1ccccc1	Cneo AK release 359.7 (no result: XiGFP reactiv, DENV2 CPE)
C[C@H]1[C@H](c2ccccc2)C[C@@H](C(=O)O)C1(C)C	DENV2 CPE 40.3
CCC(=O)Nc1ccc2c(c1)C(=O)N(C)C[C@@H](OC)[C@H](C)CN(C(=O)c1cnccn1)[C@@H](C)CO2	none

Source: PubChem (Broad Institute)
